Assay results published in publication PMC7266109 (Drug Design, Development and Therapy, 2020).
Like-named read-outs stand apart in the source and are kept apart here.

Assay type: in vitro ADME, rat
Procedure, shortened: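 Spiked rat plasma held under storage and analysis conditions, then quantified by UPLC-MS/MS. Work-up: IS (working solution 100 ng/mL) added, protein precipitation with acetonitrile (3 volumes), vortex 1 min, centrifugation 13,000 g for 10 min at 4°C, supernatant injected. Separation: BEH C18 column at 40°C, acetonitrile/0.1% formic acid gradient at 0.40 mL/min, 3.0 min run.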

Stability in rat plasma samples (at room temperature for at least 24 h): stable | Stability in rat plasma samples (at −20°C for at least 31 days): stable | Stability in rat plasma samples (in the auto-sampler (10°C) for at least four hours): stable | Stability in rat plasma samples (three complete freeze (−20°C)/thaw (RT) cycles): stable
Compound: CCc1nc(C(N)=O)c(Nc2ccc(N3CCC(N4CCN(C)CC4)CC3)c(OC)c2)nc1NC1CCOCC1 [Gilteritinib]
